# Most compounds without a hit are left out; they make up all but 1.8% or so of the library.
# CAL PDZ FP-1 = CAL PDZ peptide-binding inhibitors, primary screen, biochemical, fluorescence polarization, Cer-tagged CAL PDZ, HTS | Golgi-associated PDZ and coiled-coil motif-containing protein (Homo sapiens), Q9HD26 | AID 504414, 2011 | 0.02% of 330,000 active | purified CAL PDZ, TMR-peptide fluorescence polarization, 1 h | inhibition, % at 20 µM;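 active = highest replicate inhibition of at least 40%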
#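 material = purified tagged CAL PDZ domain construct (CerCALP) | buffer or medium = sodium phosphate/NaCl buffer pH 7.4 with TCEP, IgG, Thesit | reagent = TMR-labelled reporter peptide T*-PRC34 bound in PDZ groove | incubation = 1 h room-temperature incubation prior to read | measured by = fluorescence polarization (mP) | evaluation = percent inhibition from loss of millipolarization | control set = unlabelled peptide and DMSO controls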
# DDE Tn7 FP inh = inhibitors of Tn7 peptide binding to fibrin DD(E), primary screen, biochemical, fluorescence polarization, human fibrin, Tn7 probe; inhibition, % at 8.3 µM; FP displacement of FITC-Tn7 peptide from fibrin DD(E); 0% = median of compound wells per plate; 0.13% of 370,000 active;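 active = inhibition above the mean of compounds falling within the control limits plus 3 SD of them, cut at about 14% in these data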
#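 Measure: % inhibition scaled between sample-field median and high-control FP; Test system: human fibrin DD(E); Quantity: 2 µM final DD(E) protein; Doses: one dose, 8.3 µM nominal; Schedule: compound with protein 10 min, then 3 h after probe, room temperature; Detection: fluorescence polarization; Medium: Tris buffer with calcium and detergent, pH 7.8.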
# ARNT-TACC3 inh = disruptors of ARNT/TACC3 protein interaction, primary screen, biochemical, AlphaScreen, single concentration | 0.66% of 390,000 active | inhibition, % at 9.99 µM | AlphaScreen His-ARNT PAS-B/GST-TACC3 binding, luminescence; TACC3 fragment carries E629A point mutation | Transforming acidic coiled-coil-containing protein 3 (Homo sapiens), Q9Y6A5 | AID 623870, 2012;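 active = mean inhibition of replicates at least 50% and at least half of replicates each reaching 50%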
# DDE Tn6 FP inh = inhibitors of Tn6 peptide binding to fibrin DD(E), primary screen, biochemical, fluorescence polarization, human fibrin, Tn6 probe | Fibrinogen beta chain (Homo sapiens), P02675 | 0.21% of 370,000 active | Fibrin DD(E) TRITC-Tn6 fluorescence polarization displacement | inhibition, % at 8.3 µM;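 active = inhibition above a per-campaign cutoff: mean of compounds within control limits plus 3 SD, cut at about 15% in these data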
# CAL PDZ FP-2 = untagged CAL PDZ binding inhibitors, primary screen, biochemical, fluorescence polarization, HTS; AID 602252, 2012; 0.92% of 300,000 active; purified CAL PDZ, TMR-peptide fluorescence polarization, 1 h; Golgi-associated PDZ and coiled-coil motif-containing protein (Homo sapiens), Q9HD26; inhibition, % at 24.9 µM;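 active = mean inhibition of at least 30% with at least half of replicates also reaching 30%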
# GRK2 aptamer HTS = compounds blocking aptamer binding on GRK2 – biochemical, human GRK2, bead flow cytometry, HTS, primary screen | FAM-aptamer displacement from GRK2 | inhibition of aptamer binding, % at 10 µM | AID 488847, 2010 | 0.59% of 330,000 active | Beta-adrenergic receptor kinase 1 (Homo sapiens), P25098;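 active = inhibition of aptamer binding above 40%, roughly 3 SD of noise, on plates passing a quality check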;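 note: median bead fluorescence of bound FAM aptamer so fluorescent compounds give negative values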
# Target sequence (P25098 whole entry, looked up): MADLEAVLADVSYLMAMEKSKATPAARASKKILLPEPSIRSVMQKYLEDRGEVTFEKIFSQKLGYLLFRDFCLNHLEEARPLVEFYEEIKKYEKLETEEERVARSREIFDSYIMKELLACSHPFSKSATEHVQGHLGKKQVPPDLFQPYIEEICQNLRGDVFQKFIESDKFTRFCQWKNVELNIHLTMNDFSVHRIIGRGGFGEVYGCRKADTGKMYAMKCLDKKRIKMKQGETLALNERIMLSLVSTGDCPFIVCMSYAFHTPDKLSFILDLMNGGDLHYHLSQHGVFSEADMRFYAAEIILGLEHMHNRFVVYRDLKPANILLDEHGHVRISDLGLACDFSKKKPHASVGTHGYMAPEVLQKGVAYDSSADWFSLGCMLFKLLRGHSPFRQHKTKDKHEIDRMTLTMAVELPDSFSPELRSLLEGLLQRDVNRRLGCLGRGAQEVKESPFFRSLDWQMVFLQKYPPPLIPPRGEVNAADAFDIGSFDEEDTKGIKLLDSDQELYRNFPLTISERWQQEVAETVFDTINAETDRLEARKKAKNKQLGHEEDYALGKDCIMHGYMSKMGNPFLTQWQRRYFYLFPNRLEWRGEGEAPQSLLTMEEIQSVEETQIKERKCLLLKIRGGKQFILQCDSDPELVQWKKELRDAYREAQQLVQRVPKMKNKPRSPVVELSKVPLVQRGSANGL
# GRK2 inh confirm = GRK2 aptamer-displacing inhibitors, retest, confirmation, biochemical, cherry pick 1, bead flow cytometry; shares compounds with GRK2 aptamer HTS; bead-bound GRK2, FAM-aptamer displacement; aptamer displacement, % at 10 µM; 4% of 2,000 active;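 active = aptamer displacement above 40%, near three times the noise of non-fluorescent compounds, on plates passing quality checks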;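 note: negative values mostly reflect intrinsic compound fluorescence rather than true enhancement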
# Aptamer quench 1 = fluorescent aptamer quenching in GRK2 counter-screen dose response | AID 504521 | 110 tested, under 10 active | shares compounds with GRK2 aptamer HTS | Fluorescent RNA aptamer beads, flow cytometry; hits give high values | fluorescence change (kMESF span), kMESF (concentration not given with the values);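 active = compounds whose bead fluorescence drops by more than 37 kMESF across the dose range, marking them as dye quenchers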
# FAM quench CP1 = aptamer fluorescence quenching in GRK2 counter-screen; 2,000 tested, under 10 active; Carboxyfluorescein RNA aptamer on beads, flow cytometry quenching; hits give low values; fluorescence response (% of DMSO), % at 10 µM; shares compounds with GRK2 aptamer HTS;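 active = compounds that quench the bead-bound fluorescent RNA probe, cutting fluorescence to under half of the solvent control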;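 note: counterscreen run without GRK2 so only probe quenching by compound is measured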
# GRK2 CP2 = GRK2 aptamer-displacing inhibitors, hit retest, confirmation, biochemical, cherry pick 2, bead flow cytometry; shares compounds with GRK2 aptamer HTS; bead-bound GRK2, FAM-aptamer displacement; inhibition of aptamer binding, % at 10 µM; 360 tested, under 10 active;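 active = inhibition of aptamer binding above 40%, about triple the noise seen with nonglowing compounds, on plates passing quality control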;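 note: negative values mostly come from compounds that fluoresce themselves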
# FAM quench SP = quenches fluorescent RNA aptamer, GRK2 hit artifact | AID 588494 | 360 tested, under 10 active | carboxyfluorescein RNA aptamer beads, flow cytometry quenching; hits give low values | fluorescence response vs DMSO, % at 10 µM | shares compounds with GRK2 aptamer HTS;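 active = response vs DMSO under 50%, meaning signal dropped by over half, treated as fluorescence quencher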;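 note: labelled aptamer on streptavidin beads without GRK2 as a quench counter-screen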
# FAM quench PS1 = quenchers of FAM-labeled RNA aptamer fluorescence, dose response, artefact control for GRK2 aptamer binding project, biochemical, powder set 1, flow cytometry. shares compounds with GRK2 aptamer HTS. Bead-bound FAM RNA aptamer fluorescence quenching; hits give low values. fluorescence ratio to DMSO, % at 11.1 µM. 35 tested, under 10 active;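 active = compounds that dim the fluorescent label, raw bead signal shifting by over 33 units between lowest and highest dose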
# Hits are given with their value; 0 = inactive; - = no result shown.
SMILES,CAL PDZ FP-1,DDE Tn7 FP inh,ARNT-TACC3 inh,DDE Tn6 FP inh,CAL PDZ FP-2,GRK2 aptamer HTS,GRK2 inh confirm,FAM quench CP1,others
O=C(Nc1cccc(-c2ccc(N3CCOCC3)nn2)c1)c1ccccc1Cl,0,0,0,0,0,0,0,0,
O=C(Nc1cccc(-c2ccc(N3CCOCC3)nn2)c1)c1ccc(Cl)cc1,0,0,0,0,0,0,0,0,
COc1cc(/C=C(\NC(C)=O)C(=O)O)cc(OC)c1OC,-,0,-,0,-,0,-,-,
Cc1noc(C)c1NC(=O)N(C)C[C@H]1Oc2c(cccc2N(C)C)C(=O)N([C@H](C)CO)C[C@H]1C,-,-,0,-,-,-,-,-,
CCOC(=O)/C(=N\Nc1ccccc1Cl)N(C)C1CCCCC1,0,0,0,0,0,0,-,-,
C=CCn1c(SC(CCO)C(=O)NCc2ccco2)nc2sc3c(c2c1=O)CCC3 (stereo not drawn),0,0,0,0,0,0,-,-,GRK2 CP2=0;FAM quench SP=0
CCCc1nnc(NC(=O)CCS(=O)(=O)c2ccccc2)s1,0,0,0,0,0,0,0,0,
Cc1noc(NS(=O)(=O)c2ccc(NC(=O)CSc3nc4ccccc4[nH]3)cc2)c1C,0,0,0,0,0,0,-,-,
COc1ccccc1NC(=O)NCCCl,0,0,0,0,0,60.0,-,-,GRK2 CP2=0;FAM quench SP=0
CCC(=O)N(C)C[C@H]1Oc2ncc(C#CC(C)C)cc2C(=O)N([C@H](C)CO)C[C@@H]1C,-,-,0,-,-,-,-,-,
C=C(C)C(=O)Nc1cccc(C2=NOC3(C2)C[C@H](C(N)=O)N(C(=O)CC#N)C3)c1 (stereo partly drawn),-,-,-,-,-,67.0,0,0,Aptamer quench 1=0
COc1cccc(C(NC(C)=O)c2ccc3cccnc3c2O)c1 (stereo not drawn),0,0,100,0,0,80,0,0,
COc1ccccc1NC(=O)Nc1ccc(NC(=O)c2ccccc2O)cc1,0,0,0,0,0,92.0,0,0,
O=C(Nc1cccc(O)c1)c1cc(-c2cccs2)on1,0,0,-,0,0,0,-,-,
Fc1ccc(-c2cn(-c3ccccc3)c3[n+]2CCS3)cc1,0,0,0,0,0,43,0,0,
C=C(C)C(=O)Nc1cccc(C2=NOC3(C2)C[C@@H](C(N)=O)N(C(=O)/C=C/C=C/C)C3)c1 (stereo partly drawn),0,0,0,0,0,92.0,82.5,0,Aptamer quench 1=0
ON=Cc1cccn1-c1ccccc1,0,0,0,0,0,0,-,-,
O=C(NCCc1ccccc1F)c1[nH]c(C(F)(F)F)nc1-c1ccccc1,-,0,-,0,-,-,-,-,
O=Cc1ccc(N2N=C(c3ccccc3)CC2c2ccccc2)cc1 (stereo not drawn),0,0,0,0,0,46,0,0,
CC(C)C#Cc1cnc2c(c1)C(=O)N([C@@H](C)CO)C[C@H](C)[C@H](CN(C)C(=O)Nc1ccccc1F)O2,-,-,0,-,-,-,-,-,
CCCN(C(=O)c1cccc(-n2cccc2)c1)c1c(N)n(Cc2ccccc2)c(=O)[nH]c1=O,0,0,0,0,0,0,0,0,Aptamer quench 1=37
C[C@H](O)C#Cc1cnc2c(c1)C(=O)N([C@@H](C)CO)C[C@@H](C)[C@H](CN(C)C(=O)CN1CCOCC1)O2,-,-,0,-,-,-,-,-,
COc1cccc(NC(=O)c2cccc(C(=O)Nc3cccc(OC)c3)c2)c1,0,0,0,0,0,0,-,-,
O=C(C[n+]1ccccc1)N/N=C/c1cc(Br)ccc1F,0,0,-,0,0,0,-,-,
CC(=O)N1CCCc2cc(S(=O)(=O)CCC(=O)N3CCN(c4cccc(C)c4)C(C)C3)ccc21 (stereo not drawn),0,0,0,0,-,0,0,0,Aptamer quench 1=0
SMILES,CAL PDZ FP-1,DDE Tn7 FP inh,ARNT-TACC3 inh,DDE Tn6 FP inh,CAL PDZ FP-2,GRK2 aptamer HTS,GRK2 inh confirm,FAM quench CP1,others
O=C(Nc1cccc(-c2nc3ncccc3o2)c1)c1sc2cc(Cl)ccc2c1Cl,0,0,0,0,-,75,0,0,
OCCC1CN(Cc2cccc3c2OCO3)CCN1Cc1ccccc1 (stereo not drawn),0,0,0,0,0,0,-,-,
Cc1ccc(NC2=C(Cl)C(=O)OC2OC(C)C)cc1 (stereo not drawn),0,0,0,0,0,47,0,0,
Cc1cccnc1NC(=O)CCNC(=O)c1ccccc1Cl,0,0,0,0,0,44.0,-,-,GRK2 CP2=0;FAM quench SP=0
C[C@H](CO)N1C[C@H](C)[C@H](CN(C)S(C)(=O)=O)Oc2ccc(NC(=O)Nc3cccc4ccccc34)cc2CC1=O,-,-,0,-,-,-,-,-,
Cc1ccc(F)cc1NC(=O)CSc1nnc(CNC(=O)c2ccco2)n1C,0,0,0,0,0,70,0,0,
COc1ccc2cc(C#N)c(SCC(=O)N3CC(=O)Nc4ccccc43)nc2c1,0,-,0,-,0,0,-,-,
COc1ccc(NC(=O)N(C)C[C@H]2Oc3ccc(NC(=O)CCC(F)(F)F)cc3C(=O)N([C@H](C)CO)C[C@@H]2C)cc1,0,0,0,0,0,73,-,-,GRK2 CP2=0;FAM quench SP=0
NS(=O)(=O)c1cc(C(=O)N2CCNC(=O)C2)ccc1Cl,0,0,0,0,-,0,-,-,

# Screening results deposited in PubChem by several laboratories.
